# Hits are enriched below; roughly 3.1% of the tested compounds scored in any of these assays.
# KCNK3 inh: human KCNK3 channel inhibitors, primary screen, CHO cells, FluxOR thallium flux, B-score | Potassium channel subfamily K member 3 (Homo sapiens), O14649 | FluxOR fluorescence; stronger effect = lower value | B-score at 10 µM | 0.84% of 340,000 active | AID 602410, 2012;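 active means B-score under library mean minus 4 SD, starting fluorescence ratio at most library mean plus 5 SD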;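 further: more negative B-score means stronger inhibition of thallium flux through KCNK3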
# KCNQ1 pot: potentiators or activators of KCNQ1 channel, primary screen, cell-based, thallium flux, high-throughput; Potassium voltage-gated channel subfamily KQT member 1 (Homo sapiens), P51787; CHO-K1 KCNQ1, thallium flux FluxOR fluorescence; stronger effect = higher value; B-score at 10 µM; 0.35% of 310,000 active; AID 2648, 2010;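 active means fluorescence ratio B-score, a plate-corrected score, at least three library SD, with initial intensity B-score within 5 SD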
# Target sequence (P51787 whole entry, looked up): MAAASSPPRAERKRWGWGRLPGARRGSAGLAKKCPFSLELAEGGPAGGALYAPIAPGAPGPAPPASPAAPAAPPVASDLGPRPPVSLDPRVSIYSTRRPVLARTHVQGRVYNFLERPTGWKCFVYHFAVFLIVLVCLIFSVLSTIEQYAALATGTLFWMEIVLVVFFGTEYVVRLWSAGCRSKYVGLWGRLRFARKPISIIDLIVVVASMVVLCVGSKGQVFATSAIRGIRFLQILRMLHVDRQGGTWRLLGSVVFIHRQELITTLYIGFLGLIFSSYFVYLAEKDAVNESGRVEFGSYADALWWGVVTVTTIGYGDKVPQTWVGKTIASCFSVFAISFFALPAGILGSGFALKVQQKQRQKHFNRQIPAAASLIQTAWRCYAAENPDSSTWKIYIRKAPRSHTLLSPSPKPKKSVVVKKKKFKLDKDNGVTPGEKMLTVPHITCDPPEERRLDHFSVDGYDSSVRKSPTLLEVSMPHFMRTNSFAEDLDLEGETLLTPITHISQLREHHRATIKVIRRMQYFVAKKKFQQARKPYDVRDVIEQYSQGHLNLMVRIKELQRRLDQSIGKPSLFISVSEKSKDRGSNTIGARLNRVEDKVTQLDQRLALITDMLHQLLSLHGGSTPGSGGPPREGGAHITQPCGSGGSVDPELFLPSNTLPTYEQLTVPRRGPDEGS
#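 Assay system: stable KCNQ1 CHO-K1 line; medium: assay buffer, equal DMSO in all wells; timing: 90 min dye loading and 20 min compound exposure, both at room temperature; technique: kinetic FluxOR thallium fluorescence, 10-s 1-Hz baseline, 110-s post-stimulus read; read-out basis: B score of baseline-normalized fluorescence ratio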
# KCNQ1 inh: inhibitors of human KCNQ1 channel, primary screen, cell-based, thallium flux, high-throughput. Potassium voltage-gated channel subfamily KQT member 1 (Homo sapiens), P51787. CHO-K1 KCNQ1, FluxOR thallium flux fluorescence; stronger effect = higher value. B-score at 10 µM. 1.3% of 310,000 active. AID 2642, 2010;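 active means compounds whose thallium flux B-score, printed positive for inhibition, exceeds three library SD while starting fluorescence stays within three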;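 further: channel opened by potassium depolarization with thallium stimulus after 20 min compound exposure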
# KCNK9 block: KCNK9 potassium channel inhibitors, primary screen, HEK293 cells, thallium flux. Potassium channel subfamily K member 9 (Homo sapiens), Q9NPC2. 1.2% of 310,000 active. AID 488922, 2010. FluxOR thallium flux fluorescence; stronger effect = lower value. B-score at 10 µM;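 active means ratio B-score over 3 SD below the library mean, with starting fluorescence within 5 SD of its mean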;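 further: negative B-score means less thallium flux so channel inhibition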
# hERG rescue: hERG rescue from dofetilide block, primary screen, cell-based, CHO-hERG, FluxOR thallium flux, dofetilide IC70; dofetilide IC70 present; 0.51% of 310,000 active; Voltage-gated inwardly rectifying potassium channel KCNH2 (Homo sapiens), Q12809; activation (rescue from dofetilide block), less the hit threshold, % at 10 µM;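 active means activation above the mean of controls blocked by dofetilide plus 5 SD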;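 further: thallium influx through hERG after potassium depolarization seen as dye fluorescence rise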
# KCNQ1 inh valid: KCNQ1 potassium channel inhibitors, confirmation, cell-based, Tl flux, duplicate; shares compounds with KCNQ1 inh; KCNQ1 cell line, FluxOR thallium flux fluorescence; inhibition, % at 10 µM; 93% of 1,600 active; AID 588353, 2011;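 active means primary screen active, with duplicate mean exceeding buffer control mean plus 3 SD of buffer wells, cut at about 28% in these data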;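 further: 0% = buffer control ratio and 100% = XE991 inhibitor control ratio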
# CHO KCNQ1 ctr: thallium flux effects in parental CHO cells, counter-screen for KCNQ1 inhibitor project, cell-based, Tl flux. shares compounds with KCNQ1 inh. fluorescence ratio (Tl flux) at 10 µM. 21% of 1,600 active. parental CHO-K1, FluxOR thallium flux fluorescence ratio; stronger effect = lower value; zero means no signal rise above baseline;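 active means mean of duplicate thallium-flux fluorescence ratios in parental host cells more than 5 SD below the buffer control mean, cut at about 0.38 in these data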;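 further: ratio is peak minus minimum fluorescence divided by baseline fluorescence; actives read low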
# KCNQ1 ephys val: KCNQ1 channel inhibitors, confirmation, orthogonal assay, cell-based, automated electrophysiology. KCNQ1-CHO cells, automated patch clamp current. calls only at 10 µM. AID 624120, 2012. shares compounds with KCNQ1 inh. 20% of 490 active;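 active means KCNQ1 current drop exceeding 3 SD of negative control wells, seen in both duplicate runs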;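 further: steady state current during a 2 s step from -80 to +40 mV; negative values mean current inhibition and positive values mean potentiation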
# KCNQ2 spec: KCNQ2 channel inhibition, selectivity assay for KCNQ1 inhibitor project, cell-based; shares compounds with KCNQ1 inh; KCNQ2 cells, FluxOR thallium flux fluorescence; inhibition, % at 10 µM; AID 651746, 2012; 71% of 1,600 active;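 active means mean percent inhibition of the KCNQ2 thallium signal more than 5 SD above the buffer-only control wells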;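 further: KCNQ2 expressed in CHO cells; 0% = buffer control wells and 100% = XE-991 inhibitor control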
# KCNQ1-KCNE1 inh: KCNQ1/KCNE1 channel inhibition, selectivity assay for KCNQ1 inhibitor project, CHO-K1 cells, thallium flux, FluxOR | shares compounds with KCNQ1 inh | FluxOR thallium flux fluorescence | inhibition, % at 10 µM | 77% of 1,600 active | AID 652147, 2013;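 active means mean percent inhibition of duplicate wells above the buffer-only control mean plus 3 SD of those controls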;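 further: 0% = buffer only wells and 100% = XE-991 inhibitor control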
# The depositor's hits bear a star; i = inactive; x = no result shown; + = active, no number.
SMILES,KCNK3 inh,KCNQ1 pot,KCNQ1 inh,KCNK9 block,hERG rescue,KCNQ1 inh valid,CHO KCNQ1 ctr,KCNQ2 spec,KCNQ1-KCNE1 inh,others
COc1ccc(-c2csc(NC(=O)C3CC(=O)N(Cc4ccccc4)C3)n2)cc1OC (stereo not given),i,i,6*,i,-12,123*,0.38,93%*,163%*,KCNQ1 ephys val=i
CCc1ccc(CNC(=O)c2cc3c(C)nc4ccccc4c3o2)cc1,i,i,8*,i,-20,140*,0.25*,113%*,+,
CCCc1ccc(-c2cc(C(=O)N3CCN(c4ccccn4)CC3)c3ccccc3n2)cc1,i,i,9*,i,-30,89*,0.45,114%*,104%*,KCNQ1 ephys val=i
O=C(CN1C(=O)CCOc2ccccc21)Nc1ccc(Cl)c(S(=O)(=O)N2CCOCC2)c1,i,x,x,x,x,x,x,x,x,
CS(=O)(=O)N(CC(=O)Nc1ccc2c(c1)OCO2)Cc1ccccc1,i,i,i,i,-13,x,x,x,x,
CN(c1ccccc1)S(=O)(=O)c1ccc(NC(=O)c2ccc(F)cc2)cc1,i,i,7*,i,-3,90*,0.45,117%*,131%*,KCNQ1 ephys val=i
NC1=NC(c2ccccc2)CC(=O)N1 (stereo not given),i,x,x,x,x,x,x,x,x,
Cc1[nH]nc(-c2ccc(OCc3cnn(-c4ccccc4)c3)c(C)c2O)c1Oc1ccccc1,i,i,i,i,-7,x,x,x,x,
COCc1cc(Sc2ccc(Cl)cc2)nc(-c2ccccc2)n1,i,i,6*,i,-12,77*,0.49,91%*,80%*,
CN1OC[C@@H]2CN(C(=O)CCc3ccccc3)[C@H](c3cccc(N4CCOCC4)c3)C[C@@H]21,i,x,x,x,x,x,x,x,x,
S=C(NCCc1ccccc1)NCc1cccc(Cl)c1,i,i,9*,i,-5,62*,0.51,104%*,46%*,
O=C(c1cccc(S(=O)(=O)N2CCN(c3ccc(F)cc3)CC2)c1)N1CCCC(C(F)(F)F)C1 (stereo not given),i,i,6*,i,-14,94*,0.48,89%*,64%*,KCNQ1 ephys val=i
COc1ccc(S(=O)(=O)Nc2nc3ccccc3nc2Nc2cccc(C(=O)O)c2)cc1,i,i,i,i,-10,x,x,x,x,
CNC(=O)C12CC3CC(C1)CC(c1ccc(C)cc1)(C3)C2,i,i,i,i,-6,x,x,x,x,
Cc1cc(NCC2CCCCC2)nc2ccccc12,i,i,7*,i,-10,68*,0.5,i,66%*,
COC(=O)c1cc(OC)c(OC)cc1NC(=S)Nc1cccc(Cl)c1,i,i,7*,i,-6,60*,0.51,i,i,
C=CCNc1ncnc2c1[nH]c1ccc(Cl)cc12,i,i,7*,i,-9,84*,0.52,i,i,
COC(=O)c1[nH]c2ccc(Br)cc2c1NC(=O)CN1CCN(C2CCCCC2)CC1,i,i,i,i,-16,x,x,x,x,
C=CCn1c(CCCNC(=O)C(C)(C)C)nc2ccccc21,i,i,i,i,-8,x,x,x,x,
CC(C)C(NC(=O)c1ccccc1)C(=O)OCc1cc([N+](=O)[O-])cc2c1OCOC2 (stereo not given),i,i,i,i,-8,x,x,x,x,
Cc1ccc(C)c(CN2CCC(CNC(=O)Nc3ccc(F)c(Cl)c3)CC2)c1,i,i,7*,i,-17,58*,0.43,i,42%*,
COC(CNC(=O)c1ccc2c3c(onc13)-c1ccccc1C2=O)OC,i,i,6*,i,-46,+,0.086*,i,i,
CN(C(=O)COC(=O)c1ccc(S(=O)(=O)N2CCOCC2)cc1)C1CCCCC1,i,i,i,i,-9,x,x,x,x,
O=[N+]([O-])c1cc(Br)c(Nc2ccccc2)c([N+](=O)[O-])c1,i,i,i,i,-6,x,x,x,x,
O=C(COc1ccccc1)Nc1cccc(-c2nc3ccccc3[nH]2)c1,i,i,6*,i,-15,52*,0.47,78%*,80%*,
SMILES,KCNK3 inh,KCNQ1 pot,KCNQ1 inh,KCNK9 block,hERG rescue,KCNQ1 inh valid,CHO KCNQ1 ctr,KCNQ2 spec,KCNQ1-KCNE1 inh,others
O=C(Nc1ccc([N+](=O)[O-])cn1)c1cc(-c2cccc(Br)c2)nc2ccccc12,i,i,i,i,-23,x,x,x,x,
CCCc1cc(=O)n2nc(N3CCC(C(=O)N4CCN(c5cccc(OC)c5)CC4)CC3)sc2n1,i,i,i,i,-10,x,x,x,x,
CC(=O)Nc1ccc2nc3ccccc3nc2c1,i,i,i,i,-6,x,x,x,x,
Cc1cccnc1NC(=O)CSc1nnc(CNC(=O)c2cccc([N+](=O)[O-])c2)n1C,i,i,i,i,-7,x,x,x,x,
Cc1cccc(NC(=O)CSc2nc3ccccc3nc2N2CCCCC2)c1,i,i,8*,i,-4,84*,0.47,107%*,122%*,
CCC(CC)COC(=O)C1=C(C)NC(=O)NC1c1ccccc1Br (stereo not given),i,i,i,i,-9,x,x,x,x,
Cc1cccc(C)c1OCC(O)CN(Cc1ccccc1O)C1CCCCC1 (stereo not given),i,i,7*,i,-17,94*,0.42,114%*,55%*,KCNQ1 ephys val=+
O=C(Nc1nc2ccccc2[nH]1)c1ccc(Cl)c(S(=O)(=O)N2CCCC2)c1,i,i,11*,i,-9,0,0.5,i,36%*,

# High-throughput results deposited in PubChem BioAssay by Johns Hopkins Ion Channel Center.
